{"source": "ChEMBL document CHEMBL1135509", "about": "(J Med Chem, 2002)", "key": {"[1]": {"target": "T1, Sodium-dependent dopamine transporter (Rattus norvegicus, UniProt P23977)", "T1 sequence (P23977 whole entry)": "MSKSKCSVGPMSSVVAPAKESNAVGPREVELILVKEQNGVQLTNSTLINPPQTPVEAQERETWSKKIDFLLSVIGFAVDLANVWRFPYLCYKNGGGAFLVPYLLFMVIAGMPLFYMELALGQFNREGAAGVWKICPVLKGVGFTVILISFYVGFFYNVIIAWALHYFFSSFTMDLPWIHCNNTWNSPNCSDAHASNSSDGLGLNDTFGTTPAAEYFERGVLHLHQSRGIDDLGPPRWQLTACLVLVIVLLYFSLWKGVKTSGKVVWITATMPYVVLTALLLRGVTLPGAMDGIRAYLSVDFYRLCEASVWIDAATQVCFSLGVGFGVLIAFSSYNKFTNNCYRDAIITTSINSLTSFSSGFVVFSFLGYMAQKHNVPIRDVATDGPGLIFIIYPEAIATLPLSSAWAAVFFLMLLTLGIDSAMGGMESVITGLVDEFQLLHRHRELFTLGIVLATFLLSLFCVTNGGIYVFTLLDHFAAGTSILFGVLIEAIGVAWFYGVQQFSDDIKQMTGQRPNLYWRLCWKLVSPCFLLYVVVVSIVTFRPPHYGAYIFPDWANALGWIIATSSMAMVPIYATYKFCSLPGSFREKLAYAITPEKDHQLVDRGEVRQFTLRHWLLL", "assay": "Inhibition of high affinity uptake of [3H]-DA by dopamine transporter in nerve endings obtained from rat brain.", "method_in_brief": "(§1)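 Reuptake inhibition reported as Ki; values are mean ± standard error of at least three experiments.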"}, "[2]": {"target": "Norepinephrine transporter (Rattus norvegicus, UniProt Q9WTR4)", "sequence (Q9WTR4 whole entry)": "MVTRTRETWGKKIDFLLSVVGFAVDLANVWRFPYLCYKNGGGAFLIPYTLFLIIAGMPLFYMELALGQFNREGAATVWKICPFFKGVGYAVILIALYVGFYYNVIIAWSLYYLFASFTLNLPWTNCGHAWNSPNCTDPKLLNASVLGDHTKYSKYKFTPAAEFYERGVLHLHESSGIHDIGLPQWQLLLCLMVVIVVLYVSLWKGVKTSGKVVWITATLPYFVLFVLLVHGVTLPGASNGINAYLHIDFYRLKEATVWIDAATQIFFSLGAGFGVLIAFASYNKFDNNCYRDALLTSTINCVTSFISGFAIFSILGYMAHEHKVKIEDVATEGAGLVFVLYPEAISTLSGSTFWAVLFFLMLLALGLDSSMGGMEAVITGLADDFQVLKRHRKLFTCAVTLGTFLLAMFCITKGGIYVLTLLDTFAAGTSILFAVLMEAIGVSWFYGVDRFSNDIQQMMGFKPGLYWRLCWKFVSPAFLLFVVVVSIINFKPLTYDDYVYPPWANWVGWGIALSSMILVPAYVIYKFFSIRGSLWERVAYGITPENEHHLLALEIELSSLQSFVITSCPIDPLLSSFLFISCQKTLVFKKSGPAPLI", "assay": "Inhibition of high affinity uptake of [3H]NE by norepinephrine transporter in nerve endings obtained from rat brain.", "method_in_brief": "as §1"}, "[3]": {"target": "Monoamine transporters; serotonin & dopamine (Rattus norvegicus) (UniProt P31652+P23977)", "sequence (P23977 whole entry, looked up)": "as the sequence (P23977 whole entry) above", "sequence (P31652 whole entry, looked up)": "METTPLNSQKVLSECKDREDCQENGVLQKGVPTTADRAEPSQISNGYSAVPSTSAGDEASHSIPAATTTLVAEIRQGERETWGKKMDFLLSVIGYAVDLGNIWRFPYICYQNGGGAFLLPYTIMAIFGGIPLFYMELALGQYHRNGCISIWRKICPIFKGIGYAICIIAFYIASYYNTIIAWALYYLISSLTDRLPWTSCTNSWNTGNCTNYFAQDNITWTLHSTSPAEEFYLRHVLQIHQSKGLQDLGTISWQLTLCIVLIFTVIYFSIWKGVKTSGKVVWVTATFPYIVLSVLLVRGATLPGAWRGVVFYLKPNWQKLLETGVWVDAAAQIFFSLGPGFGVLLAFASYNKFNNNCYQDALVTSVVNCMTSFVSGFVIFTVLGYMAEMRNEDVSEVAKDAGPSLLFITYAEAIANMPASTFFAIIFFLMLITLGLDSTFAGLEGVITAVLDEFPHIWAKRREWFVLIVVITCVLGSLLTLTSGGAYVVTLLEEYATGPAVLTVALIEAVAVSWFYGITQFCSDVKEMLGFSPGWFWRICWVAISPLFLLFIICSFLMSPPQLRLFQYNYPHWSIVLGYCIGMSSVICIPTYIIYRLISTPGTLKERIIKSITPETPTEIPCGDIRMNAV", "assay": "Ratio of Ki at 5-HT transporter and Ki at dopamine transporter.", "format": "protein assay", "method_in_brief": "(§2)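 Selectivity ratio calculated from Ki values measured in the monoamine reuptake assays, each Ki being the mean ± standard error of at least three experiments.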"}, "[4]": {"target": "Monoamine transporters; Norepininephrine & dopamine (Rattus norvegicus) (UniProt P23977+Q9WTR4)", "assay": "Ratio of Ki at norepinephrine transporter and Ki at dopamine transporter.", "format": "protein assay", "method_in_brief": "as §2"}, "[5]": {"target": "Monoamine transporters; Norepinephrine & serotonin (Rattus norvegicus) (UniProt P31652+Q9WTR4)", "assay": "Ratio of Ki at norepinephrine transporter and Ki at 5-HT transporter.", "format": "protein assay", "method_in_brief": "as §2"}, "[6]": {"target": "Sodium-dependent serotonin transporter (Rattus norvegicus, UniProt P31652)", "sequence (P31652 whole entry)": "as the sequence (P31652 whole entry, looked up) above", "assay": "Inhibition of high affinity uptake of [3H]5-HT by serotonin transporter in nerve endings obtained from rat brain.", "method_in_brief": "as §1"}, "[7]": {"target": "T1, Sodium-dependent dopamine transporter", "assay": "373 Ability to inhibit high affinity uptake of [3H]DA using rat nerve endings obtained from brain regions enriched in dopamine transporter", "method_in_brief": "as §1"}}}
{"smiles": "COC(=O)C1CNCC[C@@H]1c1ccc(Cl)cc1", "note": "(some centres not stated)", "values": [{"measurement": "Ki", "setting": "[1]", "result": 279, "unit": "nM"}, {"measurement": "Ki", "setting": "[2]", "result": 7.9, "unit": "nM"}, {"measurement": "Ratio", "setting": "[3]", "result": 1.56}, {"measurement": "Ratio", "setting": "[4]", "result": 0.03}, {"measurement": "Ratio", "setting": "[5]", "result": 0.02}, {"measurement": "Ki", "setting": "[6]", "result": 434, "unit": "nM"}]}
{"smiles": "CCOC(=O)CCN1CC[C@H](c2ccc(Cl)cc2)C(C(=O)OC)C1", "note": "(some centres not stated)", "values": [{"measurement": "Ki", "setting": "[1]", "result": "> 10000", "unit": "nM"}, {"measurement": "Ki", "setting": "[2]", "result": 2100, "unit": "nM"}, {"measurement": "Ratio", "setting": "[4]", "result": "< 0.21"}, {"measurement": "Ratio", "setting": "[5]", "result": "< 0.21"}, {"measurement": "Ki", "setting": "[6]", "result": "> 10000", "unit": "nM"}]}
{"smiles": "COC(=O)C1CN(S(=O)(=O)c2ccccc2)CC[C@@H]1c1ccc(Cl)cc1", "note": "(some centres not stated)", "values": [{"measurement": "Ki", "setting": "[2]", "result": 16100, "unit": "nM"}, {"measurement": "Ratio", "setting": "[3]", "result": 1.85}, {"measurement": "Ratio", "setting": "[4]", "result": 0.83}, {"measurement": "Ratio", "setting": "[5]", "result": 0.45}, {"measurement": "Ki", "setting": "[6]", "result": 36100, "unit": "nM"}]}
{"smiles": "COC(=O)C1CN(CCCc2ccccc2)CC[C@@H]1c1ccc(Cl)cc1", "note": "(some centres not stated)", "values": [{"measurement": "Ki", "setting": "[1]", "result": 810, "unit": "nM"}, {"measurement": "Ki", "setting": "[2]", "result": 488, "unit": "nM"}, {"measurement": "Ratio", "setting": "[3]", "result": 4.04}, {"measurement": "Ratio", "setting": "[4]", "result": 0.6}, {"measurement": "Ratio", "setting": "[5]", "result": 0.15}, {"measurement": "Ki", "setting": "[6]", "result": 3270, "unit": "nM"}]}
{"smiles": "Cc1noc(C2CN(C)CC[C@@H]2c2ccc(Cl)cc2)n1", "note": "(some centres not stated)", "values": [{"measurement": "Ki", "setting": "[1]", "result": 187, "unit": "nM"}, {"measurement": "Ki", "setting": "[2]", "result": 256, "unit": "nM"}, {"measurement": "Ratio", "setting": "[3]", "result": 31.8}, {"measurement": "Ratio", "setting": "[4]", "result": 1.37}, {"measurement": "Ratio", "setting": "[5]", "result": 0.04}, {"measurement": "Ki", "setting": "[6]", "result": 5960, "unit": "nM"}]}
{"smiles": "COC(=O)C1CN(CCCF)CC[C@@H]1c1ccc(Cl)cc1", "note": "(some centres not stated)", "values": [{"measurement": "Ki", "setting": "[1]", "result": 4280, "unit": "nM"}, {"measurement": "Ki", "setting": "[2]", "result": 335, "unit": "nM"}, {"measurement": "Ratio", "setting": "[3]", "result": "> 2.3"}, {"measurement": "Ratio", "setting": "[4]", "result": 0.08}, {"measurement": "Ratio", "setting": "[5]", "result": "< 0.03"}, {"measurement": "Ki", "setting": "[6]", "result": "> 10000", "unit": "nM"}]}
{"smiles": "COC(=O)C1CN(CCCCl)CC[C@@H]1c1ccc(Cl)cc1", "note": "(some centres not stated)", "values": [{"measurement": "Ki", "setting": "[1]", "result": 3150, "unit": "nM"}, {"measurement": "Ki", "setting": "[2]", "result": 441, "unit": "nM"}, {"measurement": "Ratio", "setting": "[3]", "result": "> 3.17"}, {"measurement": "Ratio", "setting": "[4]", "result": 0.14}, {"measurement": "Ratio", "setting": "[5]", "result": "< 0.04"}, {"measurement": "Ki", "setting": "[6]", "result": "> 10000", "unit": "nM"}]}
{"smiles": "Cc1noc(C2CNCC[C@@H]2c2ccc(Cl)cc2)n1", "note": "(some centres not stated)", "values": [{"measurement": "Ki", "setting": "[7]", "result": 189, "unit": "nM"}, {"measurement": "Ki", "setting": "[2]", "result": 34, "unit": "nM"}, {"measurement": "Ratio", "setting": "[3]", "result": 1.97}, {"measurement": "Ratio", "setting": "[4]", "result": 0.18}, {"measurement": "Ratio", "setting": "[5]", "result": 0.09}, {"measurement": "Ki", "setting": "[6]", "result": 373, "unit": "nM"}]}
{"smiles": "COC(=O)C1CN(C(C)C)CC[C@@H]1c1ccc(Cl)cc1", "note": "(some centres not stated)", "values": [{"measurement": "Ki", "setting": "[1]", "result": 6980, "unit": "nM"}, {"measurement": "Ki", "setting": "[2]", "result": 1840, "unit": "nM"}, {"measurement": "Ratio", "setting": "[3]", "result": 0.54}, {"measurement": "Ratio", "setting": "[4]", "result": 0.26}, {"measurement": "Ratio", "setting": "[5]", "result": 0.49}, {"measurement": "Ki", "setting": "[6]", "result": 3740, "unit": "nM"}]}
{"smiles": "COC(=O)C1CN(CCC(c2ccccc2)c2ccccc2)CC[C@@H]1c1ccc(Cl)cc1", "note": "(some centres not stated)", "values": [{"measurement": "Ki", "setting": "[1]", "result": 4290, "unit": "nM"}, {"measurement": "Ki", "setting": "[2]", "result": 4340, "unit": "nM"}, {"measurement": "Ratio", "setting": "[3]", "result": 0.63}, {"measurement": "Ratio", "setting": "[4]", "result": 1.01}, {"measurement": "Ratio", "setting": "[5]", "result": 1.61}, {"measurement": "Ki", "setting": "[6]", "result": 2690, "unit": "nM"}]}
{"smiles": "OCC1CNCC[C@@H]1c1ccc(Cl)cc1", "note": "(some centres not stated)", "values": [{"measurement": "Ki", "setting": "[1]", "result": 836, "unit": "nM"}, {"measurement": "Ki", "setting": "[2]", "result": 69, "unit": "nM"}, {"measurement": "Ratio", "setting": "[3]", "result": 0.29}, {"measurement": "Ratio", "setting": "[4]", "result": 0.08}, {"measurement": "Ratio", "setting": "[5]", "result": 0.29}, {"measurement": "Ki", "setting": "[6]", "result": 239, "unit": "nM"}]}
{"smiles": "COC(=O)[C@@H]1CN(Cc2ccccc2)CC[C@@H]1c1ccc(Cl)cc1", "values": [{"measurement": "Ki", "setting": "[1]", "result": 3280, "unit": "nM"}, {"measurement": "Ki", "setting": "[2]", "result": 2980, "unit": "nM"}, {"measurement": "Ratio", "setting": "[3]", "result": 0.67}, {"measurement": "Ratio", "setting": "[4]", "result": 0.91}, {"measurement": "Ratio", "setting": "[5]", "result": 1.36}, {"measurement": "Ki", "setting": "[6]", "result": 2190, "unit": "nM"}]}
{"smiles": "COC(=O)[C@H]1CN(CCc2ccccc2)CC[C@@H]1c1ccc(Cl)cc1", "values": [{"measurement": "Ki", "setting": "[1]", "result": 1080, "unit": "nM"}, {"measurement": "Ki", "setting": "[2]", "result": 142, "unit": "nM"}, {"measurement": "Ratio", "setting": "[3]", "result": 2.68}, {"measurement": "Ratio", "setting": "[4]", "result": 0.13}, {"measurement": "Ratio", "setting": "[5]", "result": 0.05}, {"measurement": "Ki", "setting": "[6]", "result": 2890, "unit": "nM"}]}
{"smiles": "COC(=O)C1CN(C(C)=O)CC[C@@H]1c1ccc(Cl)cc1", "note": "(some centres not stated)", "values": [{"measurement": "Ki", "setting": "[1]", "result": "> 10000", "unit": "nM"}, {"measurement": "Ki", "setting": "[2]", "result": "> 10000", "unit": "nM"}, {"measurement": "Ki", "setting": "[6]", "result": "> 10000", "unit": "nM"}]}
{"smiles": "COC(=O)C1CN(Cc2ccc(O)cc2)CC[C@@H]1c1ccc(Cl)cc1", "note": "(some centres not stated)", "values": [{"measurement": "Ki", "setting": "[1]", "result": 1620, "unit": "nM"}, {"measurement": "Ki", "setting": "[2]", "result": 1080, "unit": "nM"}, {"measurement": "Ratio", "setting": "[3]", "result": 1.64}, {"measurement": "Ratio", "setting": "[4]", "result": 0.67}, {"measurement": "Ratio", "setting": "[5]", "result": 0.41}, {"measurement": "Ki", "setting": "[6]", "result": 2650, "unit": "nM"}]}
{"smiles": "CN1CC[C@H](c2ccc(Cl)cc2)[C@@H](CO)C1", "values": [{"measurement": "Ki", "setting": "[1]", "result": 497, "unit": "nM"}, {"measurement": "Ki", "setting": "[2]", "result": 198, "unit": "nM"}, {"measurement": "Ratio", "setting": "[3]", "result": 3.12}, {"measurement": "Ratio", "setting": "[4]", "result": 0.4}, {"measurement": "Ratio", "setting": "[5]", "result": 0.13}, {"measurement": "Ki", "setting": "[6]", "result": 1550, "unit": "nM"}]}
{"smiles": "COC(=O)[C@@H]1CN(CCc2ccccc2)CC[C@@H]1c1ccc(Cl)cc1", "values": [{"measurement": "Ki", "setting": "[1]", "result": 1020, "unit": "nM"}, {"measurement": "Ki", "setting": "[2]", "result": 233, "unit": "nM"}, {"measurement": "Ratio", "setting": "[3]", "result": 1.84}, {"measurement": "Ratio", "setting": "[4]", "result": 0.23}, {"measurement": "Ratio", "setting": "[5]", "result": 0.12}, {"measurement": "Ki", "setting": "[6]", "result": 1880, "unit": "nM"}]}
